This is an account of results in article PMC8511113 (European journal of medicinal chemistry, 2021).

“Also recorded” adds a separate entry of the source.

Data set [1] can be described thus: In-vivo single dose oral rat pharmacokinetics. As to conditions: oral 1 mg/kg, male Lewis rats. A digest of the protocol:
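Male Lewis rats, 3 per group, were fasted at least 16 h before dosing, with food returned about 4 h after. A 0.5 mg/mL suspension in 0.5% methylcellulose (400 cps) was given by gavage at 1.0 mg/kg (2 mL/kg). Jugular-catheter blood (K2EDTA) was drawn pre-dose and at 0.25–24 h. Plasma was obtained at 2200xg for 10 min, refrigerated. AUC(0-inf) came from the arithmetic mean concentration–time curve.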

Data set [2] relates to MIA-induced cartilage degeneration in rat knee. Kind of data set: MIA rat model of OA via IA dosing, joint histology. Format: in vivo, male Sprague Dawley rats. A digest of the protocol: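 Cartilage damage was induced in male Sprague Dawley rats with 2 mg MIA in 40 μl, injected into the right knee. On days 5, 12 and 19 after MIA, rats received intra-articular injections (8 per group) of vehicle, test compound (1 mg, saline suspension) or triamcinolone (0.06 mg). Naive rats (5) received no injections. Right knees were taken on day 26 for histology of the MTP, MFC, LTP and LFC surfaces and their mean. Groups were compared with vehicle by one-way ANOVA or Kruskal-Wallis with post-test, significance p<0.05.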

The mark [3] stands for this setting: IA days 5, 12, 19, histology day 26, AQU-019 1 mg.
[4] abbreviates: IA days 5, 12, 19, histology day 26, AQU-019 1 mg, Triamcinolone 0.06 mg.
Setting [5] is: IA days 5, 12, 19 after MIA, histology day 26, AQU-019 1 mg, significant.

`[2H]C([2H])(NC(=O)c1cc(C(=O)NCc2ccc(F)c(C)c2)ncn1)c1ccc(C(=O)O)cc1` [AQU-019, 4-(Dideutero-{[6-(4-fluoro-3-methyl-benzylcarbamoyl)-pyrimidine-4-carbonyl]-amino}-methyl)-benzoic acid]: in data set [1], the “Improvement in AUC(0-infinity) over non-deuterated parent 18” value stood at 64%, the “Increase of AUC(0-t) over non-deuterated parent 18” value is reported as 68% and the “Increase of Cmax over non-deuterated parent 18” value amounted to 17%. Further, in data set [2] (setting [3]), the “Bone resorption vs Vehicle (in words)” value is given as “trend of reduced resorption compared to Vehicle but was not statistically significant; also recorded: while reduced, was not statistically significant” and the “Osteophyte scores/measurement vs Vehicle (in words)” value was “no reduction in osteophyte measurement; also recorded: comparable to Vehicle control; also recorded: no effect on osteophytes measurement”. In data set [2] (setting [4]), the “Cartilage degeneration / chondroprotection vs Vehicle (in words)” value is recorded as “significant chondroprotection”. Further, in data set [2] (setting [5]), the “Reduction in the mean loss on the LTP and LFC vs Vehicle” value is given as 21–22%; the “Reduction in the mean loss, mean of all surfaces vs Vehicle” value came out at 16%.
Consider `C[C@]12C=CC(=O)C=C1CC[C@H]1[C@@H]3C[C@@H](O)[C@](O)(C(=O)CO)[C@@]3(C)C[C@H](O)[C@@]12F` [Triamcinolone, reference compound], for which the “Reduction of osteophyte scores/measurement vs Vehicle” value in data set [2] (IA days 5, 12, 19, day 26, Triamcinolone 0.06 mg, P<0.05) was 40–47%. The “Reduction of bone resorption, overall mean vs Vehicle” value in data set [2] (IA days 5, 12, 19, day 26, Triamcinolone 0.06 mg, significant) came out at 43%. Also, in data set [2] (setting [4]), the “Cartilage degeneration / chondroprotection vs Vehicle (in words)” value is reported as “no reductions in cartilage degeneration”. The “Cell loss vs Vehicle (in words)” value in data set [2] (IA days 5, 12, 19, histology day 26, Triamcinolone 0.06 mg) is “no significant reductions in cell loss”.
